Assay results as given in ChEMBL document CHEMBL4346654 (Eur J Med Chem, 2019).
Values after ≈ are worked out from the molar mass of the structure shown.

Tests used:
Assay type in all cases: functional
Streptococcus pneumoniae [1] = assay: Antibacterial activity against penicillin-susceptible Streptococcus pneumoniae PU 09 expressing mef gene assessed as reduction in microbial growth by CLSI based two-fold broth dilution method
Staphylococcus aureus [2] = assay: Selectivity ratio of MBC to MIC for MLS/methicillin-resistant Staphylococcus aureus PU 32 expressing inducible ermA gene
How it was run: (§1)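 MBC/MIC ratio. MIC was measured by CLSI standard two-fold broth dilution. MBC was measured by transferring samples at 1–8 fold MIC to culture medium and subculturing for 24 h without antibiotic. Isolates were identified by 16S rDNA sequencing.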

Staphylococcus aureus [3] = assay: Bactericidal activity against MLS-resistant Staphylococcus aureus PU 20 expressing constitutive ermC gene pretreated followed by subculture in absence of compound measured after 24 hrs
How it was run: (§2)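 MBC assay. Following MIC determination by CLSI standard two-fold broth dilution, samples at 1–8 fold MIC were transferred to fresh culture medium. They were subcultured for 24 h without antibiotic. Isolates were identified by 16S rDNA sequencing. S. aureus ATCC 29213 was used as a control strain.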

Staphylococcus aureus [4] = assay: Selectivity ratio of MBC to MIC for MLS-resistant Staphylococcus aureus PU 20 expressing constitutive ermC gene; how it was run: as §1
Haemophilus influenzae [5] = assay: Bactericidal activity against azithromycin-susceptible Haemophilus influenzae ATCC 49247 pretreated followed by subculture in absence of compound measured after 24 hrs
How it was run: (§3)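 Isolates were identified by 16S rDNA sequencing. MIC was determined by CLSI-recommended two-fold broth dilution. For MBC, samples from 1–8 fold MIC were transferred to culture medium and subcultured for 24 h without antibiotic.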

Streptococcus pneumoniae [6] = assay: Antibacterial activity against erythromycin-susceptible Streptococcus pneumoniae ATCC49619 assessed as reduction in microbial growth by CLSI based two-fold broth dilution method
Streptococcus pneumoniae [7] = assay: Selectivity ratio of MBC to MIC for erythromycin-susceptible Streptococcus pneumoniae ATCC49619; how it was run: as §3
Streptococcus pneumoniae [8] = assay: Bactericidal activity against penicillin-susceptible Streptococcus pneumoniae PU 09 expressing mef gene pretreated followed by subculture in absence of compound measured after 24 hrs; how it was run: as §3
Staphylococcus aureus [9] = assay: Antibacterial activity against MLS-resistant Staphylococcus aureus PU 20 expressing constitutive ermC gene assessed as reduction in microbial growth by CLSI based two-fold broth dilution method
Streptococcus pyogenes [10] = assay: Bactericidal activity against MLS-resistant Streptococcus pyogenes 01-968 expressing inducible ermB gene pretreated followed by subculture in absence of compound measured after 24 hrs; how it was run: as §2
Streptococcus pneumoniae [11] = assay: Selectivity ratio of MBC to MIC for penicillin-susceptible Streptococcus pneumoniae PU 09 expressing mef gene; how it was run: as §3
Haemophilus influenzae [12] = assay: Antibacterial activity against azithromycin-susceptible Haemophilus influenzae ATCC 49247 assessed as reduction in microbial growth by CLSI based two-fold broth dilution method
Staphylococcus aureus [13] = assay: Antibacterial activity against MLS-resistant Staphylococcus aureus PU 32 expressing inducible ermA gene assessed as reduction in microbial growth by CLSI based two-fold broth dilution method
Streptococcus pyogenes [14] = assay: Antibacterial activity against MLS-resistant Streptococcus pyogenes 01-968 expressing inducible ermB gene assessed as reduction in microbial growth by CLSI based two-fold broth dilution method
Haemophilus influenzae [15] = assay: Selectivity ratio of MBC to MIC for azithromycin-susceptible Haemophilus influenzae ATCC 49247; how it was run: as §3
Streptococcus pneumoniae [16] = assay: Antibacterial activity against Streptococcus pneumoniae 07P390 expressing constitutive ermB gene assessed as reduction in microbial growth by CLSI based two-fold broth dilution method
Staphylococcus aureus [17] = assay: Bactericidal activity against MLS/methicillin-resistant Staphylococcus aureus PU 32 expressing inducible ermA gene pretreated followed by subculture in absence of compound measured after 24 hrs; how it was run: as §2
Streptococcus pneumoniae [18] = assay: Bactericidal activity against erythromycin-susceptible Streptococcus pneumoniae ATCC49619 pretreated followed by subculture in absence of compound measured after 24 hrs; how it was run: as §3
Streptococcus pyogenes [19] = assay: Selectivity ratio of MBC to MIC for MLS-resistant Streptococcus pyogenes 01-968 expressing inducible ermB gene; how it was run: as §1
Streptococcus pyogenes [20] = assay: Selectivity ratio of MBC to MIC for MLS-resistant Streptococcus pyogenes 12-206 expressing constitutive ermA gene; how it was run: as §1
Moraxella catarrhalis [21] = assay: Bactericidal activity against erythromycin-susceptible Moraxella catarrhalis 13L332 pretreated followed by subculture in absence of compound measured after 24 hrs; how it was run: as §3
Streptococcus pyogenes [22] = assay: Selectivity ratio of MBC to MIC for Streptococcus pyogenes 12-207 expressing mef gene; how it was run: as §3
Streptococcus pneumoniae [23] = assay: Selectivity ratio of MBC to MIC for Streptococcus pneumoniae 07P390 expressing constitutive ermB gene; how it was run: as §3
Moraxella catarrhalis [24] = assay: Antibacterial activity against erythromycin-susceptible Moraxella catarrhalis 13L332 assessed as reduction in microbial growth by CLSI based two-fold broth dilution method
Moraxella catarrhalis [25] = assay: Selectivity ratio of MBC to MIC for erythromycin-susceptible Moraxella catarrhalis 13L332; how it was run: as §3
Streptococcus pyogenes [26] = assay: Bactericidal activity against Streptococcus pyogenes 12-207 expressing mef gene pretreated followed by subculture in absence of compound measured after 24 hrs; how it was run: as §3
Streptococcus pyogenes [27] = assay: Bactericidal activity against MLS-resistant Streptococcus pyogenes 12-206 expressing constitutive ermA gene pretreated followed by subculture in absence of compound measured after 24 hrs; how it was run: as §2
Streptococcus pneumoniae [28] = assay: Bactericidal activity against Streptococcus pneumoniae 07P390 expressing constitutive ermB gene pretreated followed by subculture in absence of compound measured after 24 hrs; how it was run: as §3
Streptococcus pyogenes [29] = assay: Antibacterial activity against MLS-resistant Streptococcus pyogenes 12-206 expressing constitutive ermA gene assessed as reduction in microbial growth by CLSI based two-fold broth dilution method
Streptococcus pyogenes [30] = assay: Antibacterial activity against Streptococcus pyogenes 12-207 expressing mef gene assessed as reduction in microbial growth by CLSI based two-fold broth dilution method

CC[C@H]1OC(=O)[C@@](C)(F)C(=O)[C@H](C)[C@@H](O[C@@H]2O[C@H](C)C[C@H](N(C)C)[C@H]2O)[C@](C)(OC)C[C@@H](C)/C(=N\OCC#Cc2cncc3ccccc23)[C@H](C)[C@H]2OC(=O)O[C@@]21C
MIC (Streptococcus pneumoniae [1]): 8 µg/mL
Selectivity ratio (Staphylococcus aureus [2]): >8
MBC (Staphylococcus aureus [3]): > 256 µg/mL
Selectivity ratio (Staphylococcus aureus [4]): >4
MBC (Haemophilus influenzae [5]): 128 µg/mL (≈ 158 µM)
MIC (Streptococcus pneumoniae [6]): 2 µg/mL
Selectivity ratio (Streptococcus pneumoniae [7]): 2
MBC (Streptococcus pneumoniae [8]): 8 µg/mL (≈ 9.85 µM)
MIC (Staphylococcus aureus [9]): 64 µg/mL
MBC (Streptococcus pyogenes [10]): > 4 µg/mL
Selectivity ratio (Streptococcus pneumoniae [11]): 1
MIC (Haemophilus influenzae [12]): 64 µg/mL
MIC (Staphylococcus aureus [13]): 4 µg/mL
MIC (Streptococcus pyogenes [14]): 0.5 µg/mL
Selectivity ratio (Haemophilus influenzae [15]): 2
MIC (Streptococcus pneumoniae [16]): > 32 µg/mL
MBC (Staphylococcus aureus [17]): > 32 µg/mL
MBC (Streptococcus pneumoniae [18]): 4 µg/mL (≈ 4.93 µM)
Selectivity ratio (Streptococcus pyogenes [19]): >8

CC[C@H]1OC(=O)[C@@](C)(F)C(=O)[C@H](C)[C@@H](O[C@@H]2O[C@H](C)C[C@H](N(C)C)[C@H]2O)[C@](C)(OC)C[C@@H](C)/C(=N\OC/C=C/c2ccc3c(c2)c(=O)c(C(=O)NC)cn3CC)[C@H](C)[C@H]2OC(=O)O[C@@]21C
MIC (Streptococcus pneumoniae [1]): 0.5 µg/mL
Selectivity ratio (Staphylococcus aureus [2]): >8
MBC (Staphylococcus aureus [3]): > 256 µg/mL
MBC (Haemophilus influenzae [5]): 256 µg/mL (≈ 280 µM)
Selectivity ratio (Streptococcus pyogenes [20]): >8
MIC (Streptococcus pneumoniae [6]): ≤ 0.008 µg/mL
MBC (Moraxella catarrhalis [21]): 64 µg/mL (≈ 69.9 µM)
Selectivity ratio (Streptococcus pyogenes [22]): 4
MBC (Streptococcus pneumoniae [8]): 0.5 µg/mL (≈ 0.546 µM)
MIC (Staphylococcus aureus [9]): 128 µg/mL
MBC (Streptococcus pyogenes [10]): > 0.125 µg/mL
Selectivity ratio (Streptococcus pneumoniae [11]): 1
MIC (Haemophilus influenzae [12]): 128 µg/mL
MIC (Staphylococcus aureus [13]): 2 µg/mL
MIC (Streptococcus pyogenes [14]): 0.016 µg/mL
Selectivity ratio (Streptococcus pneumoniae [23]): >8
Selectivity ratio (Haemophilus influenzae [15]): 2
MIC (Streptococcus pneumoniae [16]): 0.25 µg/mL
MIC (Moraxella catarrhalis [24]): 8 µg/mL
Selectivity ratio (Moraxella catarrhalis [25]): 8
MBC (Staphylococcus aureus [17]): > 16 µg/mL
MBC (Streptococcus pyogenes [26]): 1 µg/mL (≈ 1.09 µM)
MBC (Streptococcus pyogenes [27]): > 8 µg/mL
MBC (Streptococcus pneumoniae [28]): > 2 µg/mL
MBC (Streptococcus pneumoniae [18]): ≤ 0.008 µg/mL
MIC (Streptococcus pyogenes [29]): 1 µg/mL
Selectivity ratio (Streptococcus pyogenes [19]): >8
MIC (Streptococcus pyogenes [30]): 0.25 µg/mL

CC[C@H]1OC(=O)[C@@](C)(F)C(=O)[C@H](C)[C@@H](O[C@@H]2O[C@H](C)C[C@H](N(C)C)[C@H]2O)[C@](C)(OC)C[C@@H](C)/C(=N\OCC#Cc2ccc3c(c2)c(=O)c(C(N)=O)cn3C2CC2)[C@H](C)[C@H]2OC(=O)O[C@@]21C
MIC (Streptococcus pneumoniae [1]): 0.25 µg/mL
Selectivity ratio (Staphylococcus aureus [2]): 8
MBC (Staphylococcus aureus [3]): > 256 µg/mL
MBC (Haemophilus influenzae [5]): 128 µg/mL (≈ 140 µM)
Selectivity ratio (Streptococcus pyogenes [20]): >8
MIC (Streptococcus pneumoniae [6]): ≤ 0.008 µg/mL
MBC (Moraxella catarrhalis [21]): > 32 µg/mL
Selectivity ratio (Streptococcus pyogenes [22]): 8
MBC (Streptococcus pneumoniae [8]): 0.5 µg/mL (≈ 0.549 µM)
MIC (Staphylococcus aureus [9]): 128 µg/mL
MBC (Streptococcus pyogenes [10]): > 0.016 µg/mL
Selectivity ratio (Streptococcus pneumoniae [11]): 2
MIC (Haemophilus influenzae [12]): 32 µg/mL
MIC (Staphylococcus aureus [13]): 1 µg/mL
MIC (Streptococcus pyogenes [14]): ≤ 0.002 µg/mL
Selectivity ratio (Streptococcus pneumoniae [23]): >8
Selectivity ratio (Haemophilus influenzae [15]): 4
MIC (Streptococcus pneumoniae [16]): 0.25 µg/mL
MIC (Moraxella catarrhalis [24]): 4 µg/mL
Selectivity ratio (Moraxella catarrhalis [25]): >8
MBC (Staphylococcus aureus [17]): 8 µg/mL (≈ 8.78 µM)
MBC (Streptococcus pyogenes [26]): 2 µg/mL (≈ 2.2 µM)
MBC (Streptococcus pyogenes [27]): > 8 µg/mL
MBC (Streptococcus pneumoniae [28]): > 2 µg/mL
MBC (Streptococcus pneumoniae [18]): ≤ 0.008 µg/mL
MIC (Streptococcus pyogenes [29]): 1 µg/mL
Selectivity ratio (Streptococcus pyogenes [19]): >8
MIC (Streptococcus pyogenes [30]): 0.25 µg/mL
